Paper PMC11809490 (RSC Advances, 2025)
Entries after “also recorded” stand apart in the source; their conditions may differ. Where two headings read alike, the source gives them in different places.

Columns and labels:
MCF7 = experiment: MTT assay, cytotoxicity; assay type: cell-based, human; conditions: read-out: IC50 MCF7
How it was run: (§1)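 Cells in medium with 10% FBS, streptomycin and penicillin; 5000 cells per well. After 12 h, test compounds added at 0.1–40 μM, with 0.1% DMSO as vehicle, for 48 h. Then serum-free medium and MTT (5 mg mL−1) at 4:1 for 4 h at 37 °C. Formazan dissolved in DMSO, absorbance at 570 nm, normalized to DMSO control. IC50 from sigmoidal variable-slope nonlinear regression.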

PC3 = experiment: MTT assay, cytotoxicity; assay type: cell-based, human; conditions: read-out: IC50 PC3
How it was run: as §1

C4-2 = experiment: MTT assay, cytotoxicity; assay type: cell-based, human
22Rv1 = experiment: MTT assay, cytotoxicity; assay type: cell-based, human; conditions: read-out: IC50 22Rv1
How it was run: as §1

HEK293 = experiment: MTT assay, cytotoxicity to normal cells; assay type: cell-based, human; conditions: for IC50: read-out: IC50 HEK293
How it was run: as §1

[1] = test system: prostate, breast, epithelial cancer cells; experiment: MTT assay, all tested cancer cell lines together; assay type: cell-based, human
How it was run: as §1

C4-2 cells [2] = experiment: Acridine orange/ethidium bromide assay; assay type: cell-based, human; conditions: 10 and 20 μM, 48 h
How it was run: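 C4-2 cells (0.25 × 10^5) seeded on 12 mm coverslips for 12 h, then given DMSO or test compound (10 and 20 μM) for 48 h. After PBS wash, stained with AO (100 μg mL−1) plus EB (100 μg mL−1) in PBS for 20 min. Washed and imaged by fluorescence microscopy: FITC channel for green (AO, all cells), TRITC for red (EB, dead cells).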

C4-2 cells [3] = experiment: JC-1 staining, mitochondrial depolarization; assay type: cell-based, human; conditions: 10 μM or 20 μM, 48 h
How it was run: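 C4-2 cells (0.25 × 10^5) on 12 mm coverslips, seeded 12 h, then exposed to DMSO or test compound (10 or 20 μM) for 48 h. After PBS wash, incubated with JC-1 (2 μM) in PBS for 20 min. Imaged in FITC and TRITC channels: orange aggregates mark polarized mitochondria, green marks depolarized.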

C4-2 cells [4] = experiment: Intracellular ROS levels, H2DCFDA staining; assay type: cell-based, human; conditions: 10 μM and 20 μM, 48 h
How it was run: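 C4-2 cells on coverslips got DMSO, test compound or H2O2 (10 μM) for 48 h. The figure legend gives test compound at 10 and 20 μM. Cells washed with PBS and loaded with H2DCFDA (2 μM final) in PBS, 40 min at 37 °C. Green signal imaged in FITC channel and expressed relative to DMSO. Three independent replicates; Student's t-test.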

tubulin in C4-2 cells = experiment: Tubulin immunofluorescence; assay type: cell-based, human; conditions: 10 μM and 20 μM, 48 h
How it was run: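 Fixed and permeabilized with ice-cold methanol. Blocked 1 h in 2% BSA/1% Triton X-100 in PBS. Tubulin antibody overnight at 4 °C, then FITC goat anti-mouse secondary 3 h in the dark. Imaged in FITC and DAPI channels.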

C4-2 cells [5] = experiment: Clonogenic assay; assay type: cell-based, human; conditions: 10 μM or 20 μM, 10 days
How it was run: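 1000 C4-2 cells plated per well and exposed to test compound at 10 or 20 μM. […] Incubated 10–12 days, washed with PBS and fixed in cold methanol:acetic acid (3:1) for 5–10 min. Colonies photographed for number and size. Run in duplicate.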

p-53 and c-jun = experiment: Level of p-53 and c-jun; assay type: cell-based
MIAPACA = experiment: MTT assay, cytotoxicity; assay type: cell-based, human; conditions: read-out: IC50 MIAPACA, 48 h treatment, 0.1-40 μM
How it was run: as §1

[6] = Homo sapiens, C4-2, 48 h, read-out: IC50 C4-2, MTT, 48 h treatment, 0.1-40 μM
[7] = read-out: IC50 C4-2, MTT, 48 h treatment, 0.1-40 μM
[8] = normal human kidney cells, MTT, 48 h

Row | Compound | IC50 (MCF7; Homo sapiens, MCF7, 48 h) [µM] | IC50 (PC3; Homo sapiens, PC-3, 48 h) [µM] | IC50 (C4-2; [6]) [µM] | IC50 (22Rv1; Homo sapiens, 22Rv1, 48 h) [µM] | IC50 (HEK293; Homo sapiens, HEK293, 48 h) [µM] | cytotoxicity against the tested cancer cells, in words (SAR) [1] | also measured
1 | CCCOc1ccc2[nH]cc(C(=O)C(C#N)=Cc3cn(CC)c4ccccc34)c2c1 [21j, 3-(1-Ethyl-1H-indol-3-yl)-2-(5-propoxy-1H-indole-3-carbonyl)acrylonitrile] | 1.2 | 5.6 | 0.9 | 2.9 | > 40 | significantly enhanced cytotoxicity; also recorded: most effective compound across all cancer cell lines tested | IC50 (C4-2; [7]): 0.98 µM; cytotoxicity to normal HEK293 cells, in words (HEK293): no notable impact; cell death / apoptosis by AO-EB staining (C4-2 cells [2]): robust cell death; also recorded: induced substantial apoptosis; mitochondrial depolarization (JC-1) (C4-2 cells [3]): induced significant mitochondrial depolarization; also recorded: induces mitochondrial depolarization; ROS levels (DCFDA) (C4-2 cells [4]): robust increase in ROS levels; also recorded: raises the levels of ROS; tubulin assembly (β-tubulin antibody staining) (tubulin in C4-2 cells): significant loss of tubulin assembly; also recorded: increases tubulin depolymerization; number and size of colonies (C4-2 cells [5]): significantly inhibited the number and size of colonies; also recorded: inhibits colony formation; level of p-53 and c-jun (p-53 and c-jun): upregulate the level of p-53 and c-jun
2 | CCn1cc(C=C(C#N)C(=O)c2c[nH]c3cc(OC)ccc23)c2ccccc21 [21f, 3-(1-Ethyl-1H-indol-3-yl)-2-(6-methoxy-1H-indole-3-carbonyl)acrylonitrile] | 37 | 24 | 12.5 | > 40 | 40 | reduced activity | 
3 | CCn1cc(C=C(C#N)C(=O)c2c[nH]c3ccc(OC)cc23)c2ccccc21 [21d, 3-(1-Ethyl-1H-indol-3-yl)-2-(5-methoxy-1H-indole-3-carbonyl)acrylonitrile] | 10.9 | > 40 | 8 | 25 | 39.2 |  | 
4 | CCOc1ccc2[nH]cc(C(=O)C(C#N)=Cc3cn(CC)c4ccccc34)c2c1 [21i, 2-(5-Ethoxy-1H-indole-3-carbonyl)-3-(1-ethyl-1H-indol-3-yl)acrylonitrile] | 7.38 | 2.63 | 2.2 | 8.9 | > 40 | significantly enhanced cytotoxicity | 
5 | COc1ccc2c(C(=O)C(C#N)=Cc3cn(C)c4ccccc34)c[nH]c2c1 [21e, 2-(6-Methoxy-1H-indole-3-carbonyl)-3-(1-methyl-1H-indol-3-yl)acrylonitrile] | 12.5 | 7.61 | 15.7 | 28 | > 40 | reduced activity | 
6 | CCn1cc(C=C(C#N)C(=O)c2c[nH]c3cc(OC)c(OC)cc23)c2ccccc21 [21o, 2-(5,6-Dimethoxy-1H-indole-3-carbonyl)-3-(1-ethyl-1H-indol-3-yl)acrylonitrile] | 31.5 | 19 | 5.9 | 26 | > 40 | improved the selectivity against prostate cancer cell lines | 
7 | 3-(1-Ethyl-1H-indol-3-yl)-2-(5-isopropoxy-1H-indole-3-carbonyl)acrylonitrile [21l] |  |  |  |  |  |  | IC50 (MCF7; MTT, 48 h treatment, 0.1-40 μM): 7.95 µM; IC50 (PC3; MTT, 48 h treatment, 0.1-40 μM): 4.6 µM; IC50 (C4-2; [7]): 26.4 µM; IC50 (22Rv1; MTT, 48 h treatment, 0.1-40 μM): 2.5 µM; IC50 (MIAPACA): 37.6 µM; IC50 (HEK293; [8]): 37.9 µM
8 | COc1cc2[nH]cc(C(=O)C(C#N)=Cc3cn(C)c4ccccc34)c2cc1OC [21n, 2-(5,6-Dimethoxy-1H-indole-3-carbonyl)-3-(1-methyl-1H-indol-3-yl)acrylonitrile] | 5.61 | 7.1 | 1.02 | 20.5 | > 40 | improved the selectivity against prostate cancer cell lines | 
9 | CCCOc1ccc2[nH]cc(C(=O)C(C#N)=Cc3cn(C)c4ccccc34)c2c1 [21k, 3-(1-Methyl-1H-indol-3-yl)-2-(5-propoxy-1H-indole-3-carbonyl)acrylonitrile] | 18.6 | 16.1 | 13.8 | 28 | 39.8 |  | 
10 | COc1ccc2c(C(=O)C(C#N)=Cc3cn(Cc4ccc(Cl)cc4)c4ccccc34)c[nH]c2c1 [21g, 3-(1-(4-Chlorobenzyl)-1H-indol-3-yl)-2-(6-methoxy-1H-indole-3-carbonyl)acrylonitrile] | 10.5 | 14.3 | 13.3 | 34 | > 40 | reduced activity | 
11 | COc1ccc(C=C(C#N)C(=O)c2c[nH]c3ccccc23)cc1 [21q, 2-(1H-Indole-3-carbonyl)-3-(4-methoxyphenyl)acrylonitrile] | 25 | 37 | > 40 | 28 | > 40 | detrimental for the activity | 
12 | CCn1cc(/C=C(\C#N)C(=O)c2c[nH]c3ccccc23)c2ccccc21 [21a, (E)-3-(1-Ethyl-1H-indol-3-yl)-2-(1H-indole-3-carbonyl)acrylonitrile] | 10.2 | 13 | 3.9 | > 40 | > 40 |  | 
13 | COc1cc2[nH]cc(C(=O)C(C#N)=Cc3cn(Cc4ccc(Cl)cc4)c4ccccc34)c2cc1OC [21p, 3-(1-(4-Chlorobenzyl)-1H-indol-3-yl)-2-(5,6-dimethoxy-1H-indole-3-carbonyl)-acrylonitrile] | > 40 | > 40 | 31 | > 40 | > 40 | detrimental for the activity | 
14 | N#CC(=Cc1cn(Cc2ccc(Cl)cc2)c2ccccc12)C(=O)c1c[nH]c2ccccc12 [21b, 3-(1-(4-Chlorobenzyl)-1H-indol-3-yl)-2-(1H-indole-3-carbonyl)acrylonitrile] | 6.9 | 10.6 | 13.5 | 21.5 | 40 | moderate activity | 
15 | COc1ccc(C=C(C#N)C(=O)c2c[nH]c3ccccc23)cc1OC [21r, 3-(3,4-Dimethoxyphenyl)-2-(1H-indole-3-carbonyl)acrylonitrile] | > 40 | 25 | > 40 | 34 | 31 | detrimental for the activity | 
16 | 2-(5-Isopropoxy-1H-indole-3-carbonyl)-3-(1-methyl-1H-indol-3-yl)acrylonitrile [21m] |  |  |  |  |  |  | IC50 (MCF7; MTT, 48 h treatment, 0.1-40 μM): 2.98 µM; IC50 (PC3; MTT, 48 h treatment, 0.1-40 μM): 11.7 µM; IC50 (C4-2; [7]): 17.6 µM; IC50 (22Rv1; MTT, 48 h treatment, 0.1-40 μM): 16.4 µM; IC50 (MIAPACA): 1.6 µM; IC50 (HEK293; [8]): > 40 µM
17 | CCOc1ccc2[nH]cc(C(=O)C(C#N)=Cc3cn(C)c4ccccc34)c2c1 [21h, 2-(5-Ethoxy-1H-indole-3-carbonyl)-3-(1-methyl-1H-indol-3-yl)acrylonitrile] | 16.8 | 27.3 | 10 | 5.23 | 40 | significantly enhanced cytotoxicity | 
18 | COc1ccc2[nH]cc(C(=O)C(C#N)=Cc3cn(C)c4ccccc34)c2c1 [21c, 2-(5-Methoxy-1H-indole-3-carbonyl)-3-(1-methyl-1H-indol-3-yl)acrylonitrile] | 25.3 | 15.5 | 7.5 | 1.23 | > 40 |  | 
